The source made the active and inactive calls.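 Rule for the calls, unless noted: active = active in primary screen and both duplicates, each dropping signal beyond three positive-control SD with fluorescence still positive; inactive = the rest.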
target: Short transient receptor potential channel 6 (Mus musculus) (UniProt Q61143); assay: inhibition of mouse TRPC6 channel, confirmation, selectivity assay for TRPC4 inhibitor project, cell-based, HEK293, membrane potential dye, duplicate (AID 434948); conditions: HEK293 TRPC6, membrane potential dye fluorescence, at 10 µM, stimulated with maximal-effect acetylcholine; hits give high values
Summary of the method: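 Reagent: acetylcholine at maximal (ECmax) concentration, added after compound; system: HEK293 cells expressing mouse TRPC6 channel; read-out basis: control-normalized integrated fluorescence ratio; replicates: duplicate testing; times: 45 min RT dye load, 110 s compound, 110 s agonist read; signal: membrane potential dye fluorescence, kinetic read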

Short transient receptor potential channel 6 (Mus musculus), sequence (Q61143 whole entry, looked up): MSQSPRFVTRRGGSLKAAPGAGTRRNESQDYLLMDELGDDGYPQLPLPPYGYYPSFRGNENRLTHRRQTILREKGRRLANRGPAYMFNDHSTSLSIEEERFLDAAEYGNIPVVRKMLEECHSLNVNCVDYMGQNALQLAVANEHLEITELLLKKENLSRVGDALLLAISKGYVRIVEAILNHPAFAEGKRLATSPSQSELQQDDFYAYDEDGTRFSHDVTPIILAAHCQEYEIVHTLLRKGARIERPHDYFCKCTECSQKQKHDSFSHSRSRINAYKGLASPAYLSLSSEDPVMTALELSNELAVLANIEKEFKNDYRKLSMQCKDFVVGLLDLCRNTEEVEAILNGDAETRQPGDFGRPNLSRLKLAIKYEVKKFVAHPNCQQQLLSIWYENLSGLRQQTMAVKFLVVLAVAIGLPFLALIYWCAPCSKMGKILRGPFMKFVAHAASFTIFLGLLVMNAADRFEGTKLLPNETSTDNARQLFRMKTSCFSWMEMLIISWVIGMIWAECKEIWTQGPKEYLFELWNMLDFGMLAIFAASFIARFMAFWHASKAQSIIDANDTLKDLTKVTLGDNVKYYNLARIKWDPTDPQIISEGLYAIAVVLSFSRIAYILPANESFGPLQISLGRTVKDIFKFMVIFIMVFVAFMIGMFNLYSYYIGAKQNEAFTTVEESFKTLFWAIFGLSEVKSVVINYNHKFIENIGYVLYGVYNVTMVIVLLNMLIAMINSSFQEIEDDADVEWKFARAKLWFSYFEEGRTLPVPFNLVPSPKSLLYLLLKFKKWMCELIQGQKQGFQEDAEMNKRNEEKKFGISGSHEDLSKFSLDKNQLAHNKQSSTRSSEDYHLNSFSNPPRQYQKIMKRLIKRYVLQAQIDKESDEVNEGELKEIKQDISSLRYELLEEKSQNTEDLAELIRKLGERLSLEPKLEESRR

SMILES	outcome	inhibition
COc1cc(C(F)(F)F)nc2c(Br)c(C(C)(C)C)nn12	inactive	–
COc1ccccc1N(C(=O)c1snc(C(N)=O)c1N)C(C(=O)NC1CCCC1)c1ccc2ncccc2c1 (stereo not given)	inactive	–
CCc1c(C(=O)N2CCCN(C)CC2)csc1C	inactive	–
O=c1c2ccccc2nc(SCc2ccc([N+](=O)[O-])cc2)n1CCCO	inactive	–
CN1/C(=C\C(=O)C[n+]2ccc3ccccc3c2)C(C)(C)c2ccccc21	inactive	–
CN(C)CCCN(C(=O)c1ccc(S(=O)(=O)N2CCCC2)cc1)c1nc2c(F)cc(F)cc2s1	inactive	–
O=[N+]([O-])c1cccc(N(CC(O)CN2CCCC2)S(=O)(=O)c2ccccc2)c1 (stereo not given)	inactive	–
Cc1cc(Nc2cccc(O)c2)c2ccccc2n1	–	55% (active)
COc1ccc(CN2CCN(Cc3ccc(C(F)(F)F)cc3)CC2)c(OC)c1	inactive	–
O=[N+]([O-])c1ccc(O)c(C2=NNC(c3ccccc3F)C2)c1 (stereo not given)	–	50% (active)
Cn1c(-c2ccccc2)cnc1NCc1ccc(F)cc1	inactive	–
COc1nc(N=C(N)N)nc2ccc(C)cc12	–	46.5% (active)
CN(CC(=O)NC1CCCc2ccccc21)C1CCCCC1 (stereo not given)	inactive	–
O=C(CSc1nnc(-c2ccc(Cl)cc2Cl)n1C1CCCCC1)N1CCCC1	inactive	–
Cc1ccc(Nc2cc(C)nc3c(C)cccc23)cc1	–	22% (active)
COc1cc(OC)c(C2N(C)c3ccccc3N2C)cc1OC	inactive	–
O=[N+]([O-])c1cccc(-c2nnc(C3CC3)o2)c1	inactive	–
O=C(NCCN1CCOCC1)c1cc2sccc2n1Cc1ccc(F)cc1	inactive	–
CN(C)CCCNc1c2ccccc2nc2ccccc12	inactive	–
COc1ccccc1Nc1nc(NCC2CCCO2)c2ccccc2n1 (stereo not given)	–	10% (active)

SMILES	outcome	inhibition
CC12CCC(C/C1=N/OC(=O)c1cccc([N+](=O)[O-])c1)C2(C)C (stereo not given)	inactive	–
CCN(CC)CCN(C(=O)c1ccccc1OC)c1nc2ccc(F)cc2s1	inactive	–
CCOc1ccccc1N(C(=O)c1snc(C(N)=O)c1N)C(C(=O)NCc1ccccc1)c1ccc(O)cc1 (stereo not given)	inactive	–
Cc1cc([N+](=O)[O-])ccc1NCc1ccccc1	inactive	–
Cn1c(-c2ccc(F)cc2)cnc1NCc1ccc(F)cc1F	inactive	–
Nc1cc(N2CCCCC2)c([N+](=O)[O-])cc1Cl	inactive	–
CN(C)C(CNC(=O)c1cccc(C(F)(F)F)c1)c1ccco1 (stereo not given)	inactive	–
COc1ccc(CN2CCN(C(=O)c3ccc(F)cc3)CC2)c(OC)c1	inactive	–
COCCn1c(SCc2ccccc2F)nc2ccccc2c1=O	inactive	–
COc1ccccc1C(=O)Nc1ccc2c(c1)CCCN2C(=O)c1cccs1	inactive	–
CCCCn1c(NCc2ccc(N(C)C)cc2)nc2ccccc21	–	51.5% (active)
COc1ccc([N+](=O)[O-])cc1NCc1ccco1	inactive	–
Cc1cc(C)c2nc(C)cc(N/N=C/c3ccc(O)cc3)c2c1	–	35% (active)
Cc1nn(C(=O)CNS(=O)(=O)c2ccccc2)c(C)c1Sc1ccc(Cl)cc1	–	52.5% (active)
Cc1n[nH]c(C)c1CCCCOc1ccccc1F	inactive	–
COC(=O)C1=C(C)N(Cc2ccccc2)C(=S)N[C@H]1c1ccccc1	inactive	–
CC1(c2ccccc2)CC(C)(C)N(C(=O)C2CCCO2)c2ccccc21 (stereo not given)	inactive	–
CC(OC(=O)CNC(=O)c1ccccc1F)C(=O)Nc1nc(-c2ccccc2)cs1 (stereo not given)	inactive	–
CC(OCC(O)CN(C)CCOc1ccccc1)c1ccc(Cl)cc1 (stereo not given)	inactive	–
Cc1cc(-c2sccc2C)nc(-n2cccc2)n1	inactive	–

target: Short transient receptor potential channel 6 (Mus musculus) (UniProt Q61143); assay: activation of mouse TRPC6 channel, confirmation, selectivity assay for TRPC4 activator project, cell-based, HEK293, membrane potential dye, duplicate (AID 434950;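 active = membrane potential signal rise above negative control mean plus 3 SD in both duplicates, also active in the earlier TRPC4 screen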); conditions: HEK293 TRPC6, membrane potential fluorescence, at 10 µM; hits give high values

SMILES	outcome
COc1cc(C(F)(F)F)nc2c(Br)c(C(C)(C)C)nn12	inactive
COc1ccccc1N(C(=O)c1snc(C(N)=O)c1N)C(C(=O)NC1CCCC1)c1ccc2ncccc2c1 (stereo not given)	inactive
CCc1c(C(=O)N2CCCN(C)CC2)csc1C	inactive
O=c1c2ccccc2nc(SCc2ccc([N+](=O)[O-])cc2)n1CCCO	inactive
CN1/C(=C\C(=O)C[n+]2ccc3ccccc3c2)C(C)(C)c2ccccc21	inactive
CN(C)CCCN(C(=O)c1ccc(S(=O)(=O)N2CCCC2)cc1)c1nc2c(F)cc(F)cc2s1	inactive
O=[N+]([O-])c1cccc(N(CC(O)CN2CCCC2)S(=O)(=O)c2ccccc2)c1 (stereo not given)	inactive
Cc1cc(Nc2cccc(O)c2)c2ccccc2n1	inactive
COc1ccc(CN2CCN(Cc3ccc(C(F)(F)F)cc3)CC2)c(OC)c1	inactive
O=[N+]([O-])c1ccc(O)c(C2=NNC(c3ccccc3F)C2)c1 (stereo not given)	inactive
Cn1c(-c2ccccc2)cnc1NCc1ccc(F)cc1	inactive
COc1nc(N=C(N)N)nc2ccc(C)cc12	inactive
CN(CC(=O)NC1CCCc2ccccc21)C1CCCCC1 (stereo not given)	inactive
O=C(CSc1nnc(-c2ccc(Cl)cc2Cl)n1C1CCCCC1)N1CCCC1	inactive
Cc1ccc(Nc2cc(C)nc3c(C)cccc23)cc1	inactive
COc1cc(OC)c(C2N(C)c3ccccc3N2C)cc1OC	inactive
O=[N+]([O-])c1cccc(-c2nnc(C3CC3)o2)c1	inactive
O=C(NCCN1CCOCC1)c1cc2sccc2n1Cc1ccc(F)cc1	inactive
CN(C)CCCNc1c2ccccc2nc2ccccc12	inactive
COc1ccccc1Nc1nc(NCC2CCCO2)c2ccccc2n1 (stereo not given)	inactive

SMILES	outcome
CC12CCC(C/C1=N/OC(=O)c1cccc([N+](=O)[O-])c1)C2(C)C (stereo not given)	inactive
CCN(CC)CCN(C(=O)c1ccccc1OC)c1nc2ccc(F)cc2s1	inactive
CCOc1ccccc1N(C(=O)c1snc(C(N)=O)c1N)C(C(=O)NCc1ccccc1)c1ccc(O)cc1 (stereo not given)	inactive
Cc1cc([N+](=O)[O-])ccc1NCc1ccccc1	inactive
Cn1c(-c2ccc(F)cc2)cnc1NCc1ccc(F)cc1F	inactive
Nc1cc(N2CCCCC2)c([N+](=O)[O-])cc1Cl	inactive
CN(C)C(CNC(=O)c1cccc(C(F)(F)F)c1)c1ccco1 (stereo not given)	inactive
COc1ccc(CN2CCN(C(=O)c3ccc(F)cc3)CC2)c(OC)c1	inactive
COCCn1c(SCc2ccccc2F)nc2ccccc2c1=O	inactive
COc1ccccc1C(=O)Nc1ccc2c(c1)CCCN2C(=O)c1cccs1	inactive
CCCCn1c(NCc2ccc(N(C)C)cc2)nc2ccccc21	inactive
COc1ccc([N+](=O)[O-])cc1NCc1ccco1	inactive
Cc1cc(C)c2nc(C)cc(N/N=C/c3ccc(O)cc3)c2c1	inactive
Cc1nn(C(=O)CNS(=O)(=O)c2ccccc2)c(C)c1Sc1ccc(Cl)cc1	inactive
Cc1n[nH]c(C)c1CCCCOc1ccccc1F	inactive
COC(=O)C1=C(C)N(Cc2ccccc2)C(=S)N[C@H]1c1ccccc1	inactive
CC1(c2ccccc2)CC(C)(C)N(C(=O)C2CCCO2)c2ccccc21 (stereo not given)	inactive
CC(OC(=O)CNC(=O)c1ccccc1F)C(=O)Nc1nc(-c2ccccc2)cs1 (stereo not given)	inactive
CC(OCC(O)CN(C)CCOc1ccccc1)c1ccc(Cl)cc1 (stereo not given)	inactive
Cc1cc(-c2sccc2C)nc(-n2cccc2)n1	inactive

— PubChem BioAssay
